Molecules are shown by their SMILES.

The assay relates to Candida albicans. Put plainly: Antifungal activity against Candida albicans IFO 0583 at 100 ug/disc after 48 hrs by agar disc diffusion method. In kind it is functional. To be noted: IFO 0583, 48 h, read-out: DIZ. In outline:
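Agar disc diffusion: sterile 8 mm filter-paper discs moistened with compound solution in DMSO, placed on agar plates each pre-inoculated with one organism; plates held at 37 °C; growth inhibition zone diameter measured after 24 h (bacteria) or 48 h (C. albicans).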
For orientation: A growth-free zone around the sample is the usual read-out of agar diffusion tests.

Take `Clc1ccccc1C(c1ccccc1)(c1ccccc1)n1ccnc1` [CLOTRIMAZOLE]: the zone of inhibition at 100 µg/disc came to 21 mm.

These data come from ChEMBL document CHEMBL1828620, “Synthesis of novel 6-phenyl-2,4-disubstituted pyrimidine-5-carbonitriles as potential antimicrobial agents” (2011).
